High-throughput results deposited in PubChem BioAssay by several laboratories.
Most compounds without a hit are left out; they make up all but 2.8% or so of the library.
TNAP inh hiacc = TNAP (human) inhibition, high acceptor; purified TNAP, CDP-star luminescence, 1 M DEA; AID 1135; inhibition, % at 20 µM; 200,000 compounds, 0.03% hits;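 active = over 50% inhibition of tissue-nonspecific alkaline phosphatase at 20 µM in the single-dose screen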;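 note: plate controls were DMSO wells for no effect and EDTA-quenched wells as full inhibition for full effect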
Target sequence (P05186 whole entry, looked up): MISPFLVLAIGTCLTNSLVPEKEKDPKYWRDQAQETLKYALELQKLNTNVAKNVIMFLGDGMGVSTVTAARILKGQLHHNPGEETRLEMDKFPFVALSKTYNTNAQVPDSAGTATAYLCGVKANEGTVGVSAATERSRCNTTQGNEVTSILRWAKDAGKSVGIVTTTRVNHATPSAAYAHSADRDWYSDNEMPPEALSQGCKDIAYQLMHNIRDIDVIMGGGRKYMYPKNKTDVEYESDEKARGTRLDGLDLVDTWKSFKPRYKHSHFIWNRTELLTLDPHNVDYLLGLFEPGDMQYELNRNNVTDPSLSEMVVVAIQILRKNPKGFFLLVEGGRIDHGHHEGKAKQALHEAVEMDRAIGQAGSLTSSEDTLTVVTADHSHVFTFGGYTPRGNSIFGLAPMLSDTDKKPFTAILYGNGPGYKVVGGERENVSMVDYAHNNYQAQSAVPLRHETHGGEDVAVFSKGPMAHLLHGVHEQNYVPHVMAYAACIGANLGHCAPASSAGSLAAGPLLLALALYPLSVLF
Yeast life ext = yeast lifespan extension; S. cerevisiae growth with nicotinamide, OD615; deaD strain in restrictive glucose medium; inhibition of the nicotinamide effect, % at 10 µM; 130,000 compounds, 0.68% hits;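 active = inhibition above a set limit, placed 3 SD over the median of all compounds, cut at about 26% in these data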;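 note: 0% = nicotinamide-treated wells and 100% = cells grown without nicotinamide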
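Assay system: DeaD-strain S. cerevisiae. Medium: CSMM-D glucose medium, restrictive. Reagent: nicotinamide, 1.5 mM, co-present with compound. Compound: 10 µM single point, 0.25% DMSO. Schedule: culture preincubation 4 h, compound exposure 48 h, both 30 °C. Detection: absorbance at 615 nm.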
BB579 growth dn = yeast BB579 growth reduction in restrictive medium | 140,000 compounds, 0.51% hits | inhibition, % at 10 µM | AID 804 | S. cerevisiae BB579 growth, OD615, 48 h;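 active = inhibition above a set limit, 3 SD over the mean compound inhibition, cut at about 44% in these data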
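test system = yeast BB579 (DeaD) | buffer or medium = restrictive CSMM-D medium | doses = single compound dose of 10 µM, 0.25% DMSO final | times = 4 h preincubation and 48 h exposure at 30 °C | technique = culture absorbance at 615 nm | benchmarks = amphotericin B 10 µg/mL, positive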
RAM inhibit = inhibitors of the yeast RAM network; S. cerevisiae dse1pr::URA3 reporter, 5-FOA growth OD615, 2 d; analog-sensitive cbk1-as2 kinase mutant strain; AID 868; 190,000 compounds, 1.8% hits; inhibition, % at 50 µM;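 active = inhibition above a set limit, 3 SD over mean compound inhibition, cut at about 8.4% in these data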;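 note: 0% = DMSO-only wells with no growth and 100% = 10 µM 1-NA-PP1 full growth; inhibition rescues growth on 5-FOA so higher OD means more RAM inhibition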
TNAP act hi DEA = TNAP (human) activation, high acceptor. P05186. AID 1136. 200,000 tested, under 10 active. purified TNAP, CDP-star luminescence, 1 M DEA, 30 min; hits give high values; 0 = EDTA background, 1 = DMSO-only activity. activation factor at 20 µM;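 active = activation factor at least 2 at 20 µM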
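Measured by: Luminescent substrate turnover signal | Test system: Human TNAP | Input: TNAP 1/800 final | Dosing: 20 µM single point | Schedule: 30 min, room temperature | Controls: EDTA wells as negative control, DMSO wells as positive control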
TNAP inh no acc = TNAP (human) inhibition, acceptor-free conditions; purified TNAP, CDP-star luminescence, 30 min; inhibition, % at 20 µM; 200,000 compounds, 0.26% hits; AID 1012;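 active = tissue-nonspecific alkaline phosphatase inhibition above about 50% at 20 µM in the single-dose screen, limit read from the data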;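 note: 0% = DMSO negative control and 100% = EDTA positive control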
* = called active by the depositor; . = not tested or not shown.

SMILES	TNAP inh hiacc	Yeast life ext	BB579 growth dn	RAM inhibit	TNAP act hi DEA	TNAP inh no acc
COc1ccc(NC(=O)C2CCC(CNS(=O)(=O)c3cccs3)CC2)cc1 (stereo unspecified)	0.6	.	.	0.2	1	-3.2
CCCCC(=O)c1c(O)c2ccccc2oc1=O	-3.7	21.1	39.8	-0.6	1	-11.6
O=c1c2c(nc3n1CCCCC3)-c1ccccc1CC21CCCCC1	-2.3	.	-37.6	9.9*	1	-5.8
Nc1ccc2oc(-c3ccccc3Cl)cc(=O)c2c1O	5.2	-8.0	-38.0	0.4	0.9	5.1
Cc1cc(C(=O)Cn2nnc3ccccc3c2=O)c(C)n1Cc1cccs1	-6.9	-0.1	-53.7	2.2	1.1	-12.9
CCCCN=C(NNc1ccc(Br)cc1)C(=O)OCC	1.6	-13.4	97.0*	-1.0	1	-1.3
Cc1ccc(S(=O)(=O)Cn2nnnc2CN2CCCC3(CCCCC3)C2)cc1	-2.8	1.2	-73.2	1.8	1	-4.3
Cc1ccc(S(=O)(=O)N(C)CC(O)Cn2c3ccccc3c3ccccc32)cc1 (stereo unspecified)	-4.0	-3.1	-26.9	8.6*	1	-6.1
O=C(COC(=O)CNS(=O)(=O)c1ccccc1)Nc1ccc(Cl)cn1	-4.6	-9.5	-66.8	0.0	1	2.8
COc1ccccc1NC(NC(=O)c1cccnc1)C(Cl)(Cl)Cl (stereo unspecified)	-5.4	.	.	0.8	1.1	-7.0
O=[N+]([O-])c1ccc(O)c2ncccc12	16.9	-9.1	99.4*	-1.1	0.8	13.6
Cc1ccc(C(CCN(Cc2ccccc2)C(=O)c2ccco2)c2ccco2)cc1 (stereo unspecified)	1.7	1.3	-29.1	10.6*	1	-5.2
COc1ccc(-c2nc(SCC(=O)Nc3cc(C)on3)n[nH]2)cc1	2.5	-11.0	-10.3	3.2	1	70.4*
O=C(Nc1ccccn1)c1cc(-c2cccc(Cl)c2)nc2ccccc12	-4.8	.	.	4.4	1	-6.5
CCCCN(C)CCC(=O)Nc1ccc2c(c1)CCC2	-6.8	.	.	1.8	1.1	-10.8
Cc1c(NC(=O)c2nn3c(C(F)(F)F)cc(-c4ccccc4)nc3c2Br)c(=O)n(-c2ccccc2)n1C	0.9	-2.7	-5.8	8.6*	1	-0.8
CCOC(=O)C1=C(c2ccccc2)O/C(=C(\C(=O)OC)C(F)(F)F)S1	-5.4	5.6	-38.4	11.2*	1.1	14.3
CC(C)(C)c1cc(C(c2cccnc2)N2CCN(CCO)CC2)cc(C(C)(C)C)c1O (stereo unspecified)	-4.4	17.6	95.7*	-1.5	1	-7.5
O=C(CSc1nnc(CNc2ccc(F)cc2)o1)c1ccccc1	-1.4	.	.	2.1	1	-7.1
Cc1ccc(-c2ccc(CCC(=O)O)n2Cc2ccco2)cc1	-2.9	-10.2	-28.4	-0.1	1	-12.2
CCC(=C(c1ccc(OC)cc1)c1ccc(OC)cc1)c1cn(CC(O)CN2CCN(C)CC2)c2ccccc12 (stereo unspecified)	-1.9	-17.8	94.9*	-0.3	1	-3.0
CC(=O)NCCC(=O)Nc1ccc(F)cc1C	-3.6	-19.7	-24.7	0.9	1	-1.3
COc1ccc(CCN2C(=O)c3[nH]nc(-c4ccccc4O)c3C2c2ccccc2)cc1OC (stereo unspecified)	-2.7	-0.5	-30.3	11.1*	1	-49.6
COC(=O)c1ccc(COc2ccccc2/C=C(\C#N)C(=O)Nc2ccc(C)cc2)cc1	-2.6	5.9	-30.8	4.5	1	-16.9
CCN(CC)C(=O)c1sc2nc(-c3cccs3)cc(-c3ccc(Cl)cc3)c2c1N	2.1	3.0	-62.6	9.2*	1	-7.6
SMILES	TNAP inh hiacc	Yeast life ext	BB579 growth dn	RAM inhibit	TNAP act hi DEA	TNAP inh no acc
O=C1[C@H]2[C@H](ON3CCCC[C@H]23)C(=O)N1c1ccc(Cl)cc1	1.1	.	.	-1.2	1	-0.1
O=C(NN1C(=O)c2ccccc2NC1c1ccccc1OCc1ccccc1)c1ccncc1 (stereo unspecified)	-11.2	29.1*	-40.6	-0.4	1.1	-10.6
Cc1ccc(NC(=O)CSc2nc3c(cc2C#N)C(=O)CCC3)cc1S(=O)(=O)N(C)C	-2.0	5.6	-42.7	8.5*	1	-12.9
Cc1ccc(-c2csc(NC(=O)CSc3nc4ccccc4[nH]3)n2)cc1	-1.0	9.1	-58.1	9.8*	1	-66.6
CCN1C(=O)CSc2ccc(C(=O)NCc3ccccc3OC)cc21	2.3	-30.9	-12.8	1.0	1	12.0
Brc1ccccc1-c1nnc(CSc2nncn2-c2ccccc2)o1	-5.0	-1.8	-78.3	2.2	1.1	-9.5
Oc1ccc(NCc2ccccc2OCc2ccccc2F)cc1	-4.2	27.0*	-28.1	4.1	1	-5.5
CCOC(=O)C(=O)NNc1ccc(C)cc1	-0.5	-0.9	-13.2	0.6	1	-8.7
Cc1ccc(NC(=O)c2c([N+](=O)[O-])c(C(C)(C)C)nn2C)c(C)c1	1.6	5.5	-26.4	2.4	1	-9.7
O=C(CSCC(=O)OCC(=O)c1ccc(Br)cc1)Nc1cccc2ccccc12	-1.4	-17.0	-43.8	10.4*	1	-16.9
CC(Sc1nnc2c(n1)C1(C)CCC2C1(C)C)C(=O)Nc1ccccc1 (stereo unspecified)	-2.2	1.1	-53.5	0.0	1	-5.4
O=C1/C(=C\c2ccc(O)c(O)c2)C(c2ccccc2)=NN1c1ccccc1	38.2	.	.	8.0	0.6	88.5*
Cc1ccc(N/N=C(\C#N)C(N)=S)c(C)c1	3.8	-4.5	95.1*	-0.7	1	32.7
NS(=O)(=O)c1cnccc1Nc1ccc(Cl)cc1	90.1*	7.8	-41.4	2.2	0.1	86.6*
Cc1oc(C)c2c(=O)ccc3c(c12)OC(N)=C(C#N)C3c1ccccc1Cl (stereo unspecified)	8.0	5.5	-44.0	8.8*	0.9	-7.8
Cn1ncc(C#N)c1/N=C/N1CCOCC1	-6.9	40.4*	-54.3	0.0	1.1	-13.1
CC(C)OCc1c(C(=O)OC/C(O)=C(\C#N)c2nc3ccccc3[nH]2)oc2ccccc12	-2.9	.	.	5.3	1	-11.2
CC(=O)Nc1ccc(C(=O)OCC(=O)Nc2ccccc2Sc2ccccc2)cc1	-3.5	-0.8	-48.8	2.6	1	-5.7
C=CCN(CC=C)S(=O)(=O)c1ccc(NC(=S)NC(=O)c2ccco2)cc1	-0.2	26.0	-63.9	3.5	1	31.5
Cc1ccc(-c2cc(C(F)(F)F)n3nc(C(=O)Nc4c(C)n(C)n(-c5ccccc5)c4=O)cc3n2)cc1	2.8	0.2	-60.9	7.4	1	-2.6
Cc1ccc(-n2nnnc2SCC(=O)Nc2ncc(Cc3ccccc3Cl)s2)cc1	0.7	0.2	-16.7	1.6	1	-11.5
Cc1cc(C(=O)COC(=O)c2ccc[nH]c2=O)c(C)n1C1CC1	-7.4	28.8*	-6.0	5.1	1.1	-11.6
